Calls of active or inactive are those of the source. The calls are words filed in the database; no cut-off is given here.
Legend:
[1] = target: T1, Peroxisome proliferator-activated receptor gamma (Homo sapiens, UniProt P37231); test: Binding affinity to PPARgamma (unknown origin) assessed as thermodynamic dissociation constant by SPR assay; details: read-out: Kd
T1 sequence (P37231 whole entry): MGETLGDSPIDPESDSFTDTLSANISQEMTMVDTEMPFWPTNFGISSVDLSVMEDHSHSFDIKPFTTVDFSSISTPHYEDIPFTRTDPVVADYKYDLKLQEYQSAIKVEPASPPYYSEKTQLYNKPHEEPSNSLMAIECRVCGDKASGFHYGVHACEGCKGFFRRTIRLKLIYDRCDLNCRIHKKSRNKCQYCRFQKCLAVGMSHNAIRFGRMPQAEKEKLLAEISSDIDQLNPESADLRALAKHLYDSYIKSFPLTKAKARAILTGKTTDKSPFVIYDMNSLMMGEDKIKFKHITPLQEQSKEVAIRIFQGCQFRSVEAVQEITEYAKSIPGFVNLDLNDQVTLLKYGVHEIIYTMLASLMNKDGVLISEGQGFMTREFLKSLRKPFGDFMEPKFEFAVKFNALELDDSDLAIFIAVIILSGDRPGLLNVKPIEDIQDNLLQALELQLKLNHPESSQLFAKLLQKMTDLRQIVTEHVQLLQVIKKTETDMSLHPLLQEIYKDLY

[2] = target: T2, Peroxisome proliferator-activated receptor alpha (Homo sapiens, UniProt Q07869); test: Transactivation of GAL4-fused human PPARalpa LBD expressed in human HepG2 cells after 20 hrs by luciferase reporter gene assay; type: cell-based
T2 sequence (Q07869 whole entry): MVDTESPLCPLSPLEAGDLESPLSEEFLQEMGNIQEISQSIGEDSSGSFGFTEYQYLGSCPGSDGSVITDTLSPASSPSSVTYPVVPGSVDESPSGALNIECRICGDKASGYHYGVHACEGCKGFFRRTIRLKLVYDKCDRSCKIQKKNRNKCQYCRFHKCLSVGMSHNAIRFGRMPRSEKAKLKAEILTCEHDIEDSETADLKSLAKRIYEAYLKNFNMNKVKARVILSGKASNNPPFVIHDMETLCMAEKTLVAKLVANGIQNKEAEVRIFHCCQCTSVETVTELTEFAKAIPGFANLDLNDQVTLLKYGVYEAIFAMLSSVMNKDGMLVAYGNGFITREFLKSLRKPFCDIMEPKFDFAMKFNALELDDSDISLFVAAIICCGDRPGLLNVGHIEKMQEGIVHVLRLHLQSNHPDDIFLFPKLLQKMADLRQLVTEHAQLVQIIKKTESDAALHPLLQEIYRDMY

[3] = target: T1, Peroxisome proliferator-activated receptor gamma; test: Transactivation of GAL4-fused human PPARgamma LBD expressed in human HepG2 cells after 20 hrs by luciferase reporter gene assay; type: cell-based
[4] = target: T3, Peroxisome proliferator-activated receptor alpha (Homo sapiens) (UniProt Q07869); test: Agonist activity at PPARalpha in human HepG2 cells assessed as increase in CPT1 mRNA level at 1 uM after 24 hrs by RT-PCR method; type: cell-based
T3 sequence (whole entry): T2 sequence (Q07869 whole entry)
How it was run: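 Serum-free HepG2 exposed 24 h to 1 μM test agent (Wy-14,643 reference at 50 μM). RNA extracted from 1x10⁶ cells; TaqMan real-time RT-PCR for CAC, CPT1 or PPARα, normalized to β-actin. Mean ± SD of three independent duplicate experiments; one-way ANOVA with Bonferroni test.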

[5] = target: T4, Peroxisome proliferator-activated receptor gamma (Homo sapiens) (UniProt P37231); test: Agonist activity at PPARgamma in human HT-29 cells assessed as upregulation of p21waf1/cip1 protein expression at 10 uM after 48 hrs by Western blot method; type: cell-based
T4 sequence (whole entry): T1 sequence (P37231 whole entry)
How it was run: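 HT-29 or HEK293T cells in DMEM/10% FBS treated 48 h with 10 μM compound (DMSO vehicle, final below 0.1%). RIPA lysates (with protease inhibitors), 80 μg protein per lane immunoblotted for p21waf1/cip1 with β-actin loading control; densitometric p21/β-actin ratio, mean ± SD of at least three independent experiments.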

[6] = target: T4, Peroxisome proliferator-activated receptor gamma (Homo sapiens); test: Agonist activity at PPARgamma in human HT-29 cells harboring APC mutant assessed as inhibition of Wnt/beta-catenin signaling pathway by measuring decrease in c-Myc level at 10 uM treated for 24 hrs by Western blot method; type: cell-based
How it was run: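 RIPA lysates, 80 μg protein immunoblotted for c-Myc with β-actin loading control; c-Myc/β-actin densitometry, mean ± SD of at least three independent experiments.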

[7] = target: T3, Peroxisome proliferator-activated receptor alpha (Homo sapiens); test: Agonist activity at PPARalpha in human HepG2 cells assessed as increase in CPT1 protein expression level at 1 uM after 48 hrs by Western blot method; type: cell-based
How it was run: (§1)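 HepG2 serum-depleted 24 h, then treated 48 h with 1 μM compound (Wy-14,643 at 50 μM as reference). Nitrocellulose immunoblots probed for CAC, CPT1 or PPARα with β-actin loading control, chemiluminescent detection; band densitometry expressed as fold change versus untreated cells; three independent experiments.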

[8] = target: T3, Peroxisome proliferator-activated receptor alpha (Homo sapiens); test: Agonist activity at PPARalpha assessed as induction of positive regulatory loop based receptor transcriptional activation by measuring upregulation of PPARalpha protein expression level in human HepG2 cells at 1 uM after 48 hrs by Western blot method; type: cell-based; how it was run: as §1
[9] = target: T3, Peroxisome proliferator-activated receptor alpha (Homo sapiens); test: Agonist activity at PPARalpha in human HepG2 cells assessed as increase in mitochondrial mass at 1 uM by CellLight Mitochondria-GFP staining based fluorescent microscopic method relative to control; type: cell-based
How it was run: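 Serum-free HepG2 at 60% confluence transduced with Mitochondria-GFP BacMam 2.0 (50 particles/cell) and given 1 μM compound or 50 μM Wy-14,643 for 24 h. Imaged at 20x with GFP filters (ex 485/em 535 nm); separately, SDS/Tris pH 7.5 lysates read at ex 475, em 500-550 nm. Mean ± SD of three experiments, ANOVA/Bonferroni.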

[10] = target: T1, Peroxisome proliferator-activated receptor gamma; test: Binding affinity to PPARgamma (unknown origin) assessed as kinetic dissociation constant by SPR assay
[11] = target: T5, Peroxisome proliferator-activated receptor delta (Homo sapiens, UniProt Q03181); test: Binding affinity to PPARdelta (unknown origin) assessed as kinetic dissociation constant by SPR assay
T5 sequence (Q03181 whole entry): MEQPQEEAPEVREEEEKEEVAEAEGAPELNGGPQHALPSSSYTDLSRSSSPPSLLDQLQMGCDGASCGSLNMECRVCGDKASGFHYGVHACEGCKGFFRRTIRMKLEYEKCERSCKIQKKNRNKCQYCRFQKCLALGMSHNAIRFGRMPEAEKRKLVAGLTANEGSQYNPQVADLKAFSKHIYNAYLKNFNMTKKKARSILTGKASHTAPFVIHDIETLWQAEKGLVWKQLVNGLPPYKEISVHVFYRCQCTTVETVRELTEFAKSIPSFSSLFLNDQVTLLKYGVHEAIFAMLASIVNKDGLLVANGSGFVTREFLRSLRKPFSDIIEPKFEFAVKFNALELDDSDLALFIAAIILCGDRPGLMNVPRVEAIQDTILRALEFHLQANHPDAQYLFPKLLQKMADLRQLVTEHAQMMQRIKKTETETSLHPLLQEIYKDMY

C[C@@H](Oc1ccc(Cc2ccc(OCc3coc(-c4ccccc4)n3)cc2)cc1)C(=O)O showed a Kd [1] of 3.7 nM, an EC50 [2] of 42 nM and an EC50 [3] of 280 nM. The Activity [4] was “Active”, the Activity [5] was “Active” and the Activity [6] was “Active”. The Activity [7] was “Active”, the Activity [8] was “Active” and the Activity [9] was 30%. The Kd [10] was 0.095 s⁻¹ and the Kd [11] was “Not Active”.

Work on C[C@H](Oc1ccc(Cc2ccc(OCc3coc(-c4ccccc4)n3)cc2)cc1)C(=O)O yielded a Kd [1] of 4.9 nM, an EC50 [2] of 46 nM and an EC50 [3] of 300 nM. For the same molecule, the Activity [4] was “Active”, the Activity [5] was “Active” and the Activity [6] was “Active”. The Activity [7] was “Active”, the Activity [8] was “Active” and the Activity [9] was 30%. For the same molecule, the Kd [10] was 0.099 s⁻¹ and the Kd [11] was “Not Active”.
